Test results published in ChEMBL document CHEMBL4823251, “Structure-Based Exploration of Selectivity for ATM Inhibitors in Huntington's Disease” (J Med Chem, 2021).
Values after ≈ are worked out from the molar mass of the structure shown.

Key:
Homo sapiens [1] = species on record: Homo sapiens; test: Selectivity ratio of Ki for DNA-PK isolated from human HeLa nuclear extract using full length His-tagged p53 as substrate measured after 75 mins in presence of ATP by HTRF assay to Ki for full length recombinant FLAG-tagged human ATM assessed as decrease in p53 S15 phosphorylation using full length myc-tagged p53 as substrate incubated for 30 mins in presence of ATP by ELISA
Method in brief: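 HTRF detection of p53 S15 phosphorylation. ATM reaction: 0.75 nM enzyme, 25 nM myc-p53, 10 μM ATP, 30 min at 20 °C, anti-myc capture ELISA. Ki values are means of at least two experiments.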

[2] = Half life in C57Bl/6 mouse at 0.8 mg/kg, iv administered as single dose; format: ADME, organism-based; conditions: in vivo
Method in brief: (§1)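 Male C57BL/6 mice given a slow tail-vein bolus of a 0.4 mg/mL solution in 10:40:50 DMSO/PEG/H₂O, at 2 mg/kg (5 mL/kg) or 0.8 mg/kg (2 mL/kg). Plasma and brain sampled over 8 h, n = 3 per time point, and measured by LC–MS/MS. Noncompartmental analysis on mean concentrations with linear-trapezoidal AUC. Kp is the brain/plasma AUC ratio of total concentrations; Kpuu uses free concentrations, corrected by equilibrium-dialysis plasma and brain binding.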

Homo sapiens [3] = species on record: Homo sapiens; test: Selectivity ratio of Ki for full length recombinant GST-tagged VPS34 expressed in baculovirus expression system using PI/PS as substrate incubated for 60 mins in presence of ATP at Km concentration by luminescence assay to Ki for full length recombinant FLAG-tagged human ATM assessed as decrease in p53 S15 phosphorylation using full length myc-tagged p53 as substrate incubated for 30 mins in presence of ATP by ELISA
Method in brief: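 ADP-Glo luminescence read-out. ATM reaction: 0.75 nM enzyme, 25 nM myc-p53, 10 μM ATP, 30 min at 20 °C, p53 S15 phosphorylation by ELISA. Ki values are means of at least two experiments.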

[4] = Kinetic solubility of the compound in pH 7.4 PBS buffer incubated for 2 hrs using orbital shaker by LC-UV mass spectrometry; format: physicochemical; conditions: read-out: Kinetic_solubility
Method in brief: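 Shaken on an orbital shaker for 2 h at room temperature, then filtered. Filtrate analysed by LC-UV with MS confirmation, calibrated against 200 μM and 10 μM DMSO dilutions.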

[5] = biological target: Serine/threonine-protein kinase ATR (Homo sapiens, UniProt Q13535); test: Inhibition of ATR in human HT-29 cells assessed as reduction in CHK1 phosphorylation incubated for 4 hrs; format: cell-based
Method in brief: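 HT29 cells seeded at 25k/well overnight, then treated with compound titrations (0.3% DMSO) plus 10 μM gemcitabine for 4 h. Cells fixed in paraformaldehyde, permeabilized with Triton-X, and stained for phospho-Chk1 and total Chk1 using LI-COR IRDye detection. Ratio normalized to DMSO and 30 μM AZ-20 controls. IC50 is the mean of at least two experiments.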

[6] = biological target: T1, Serine-protein kinase ATM (Homo sapiens, UniProt Q13315); test: Inhibition of ATM in human U2OS cells assessed as reduction in etoposide-stimulated KAP1 phosphorylation incubated for 60 mins by immunoreactivity assay; format: cell-based
Method in brief: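 U2OS cells plated overnight at 6k cells/well (37 °C, 5% CO₂), then treated with compound titrations (0.3% DMSO) plus 100 μM etoposide for 60 min. Cells fixed in cold methanol and stained for phospho-KAP1 and total KAP1 using IRDye secondaries on a LI-COR Odyssey. IC50 is the mean of at least two experiments.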

[7] = biological target: T2, Phosphatidylinositol 3-kinase catalytic subunit type 3 (Homo sapiens, UniProt Q8NEB9); test: Inhibition of full length recombinant GST-tagged human VPS34 expressed in baculovirus expression system using PI/PS as substrate incubated for 60 mins in presence of ATP at Km concentration by luminescence assay
T2 sequence (Q8NEB9 whole entry): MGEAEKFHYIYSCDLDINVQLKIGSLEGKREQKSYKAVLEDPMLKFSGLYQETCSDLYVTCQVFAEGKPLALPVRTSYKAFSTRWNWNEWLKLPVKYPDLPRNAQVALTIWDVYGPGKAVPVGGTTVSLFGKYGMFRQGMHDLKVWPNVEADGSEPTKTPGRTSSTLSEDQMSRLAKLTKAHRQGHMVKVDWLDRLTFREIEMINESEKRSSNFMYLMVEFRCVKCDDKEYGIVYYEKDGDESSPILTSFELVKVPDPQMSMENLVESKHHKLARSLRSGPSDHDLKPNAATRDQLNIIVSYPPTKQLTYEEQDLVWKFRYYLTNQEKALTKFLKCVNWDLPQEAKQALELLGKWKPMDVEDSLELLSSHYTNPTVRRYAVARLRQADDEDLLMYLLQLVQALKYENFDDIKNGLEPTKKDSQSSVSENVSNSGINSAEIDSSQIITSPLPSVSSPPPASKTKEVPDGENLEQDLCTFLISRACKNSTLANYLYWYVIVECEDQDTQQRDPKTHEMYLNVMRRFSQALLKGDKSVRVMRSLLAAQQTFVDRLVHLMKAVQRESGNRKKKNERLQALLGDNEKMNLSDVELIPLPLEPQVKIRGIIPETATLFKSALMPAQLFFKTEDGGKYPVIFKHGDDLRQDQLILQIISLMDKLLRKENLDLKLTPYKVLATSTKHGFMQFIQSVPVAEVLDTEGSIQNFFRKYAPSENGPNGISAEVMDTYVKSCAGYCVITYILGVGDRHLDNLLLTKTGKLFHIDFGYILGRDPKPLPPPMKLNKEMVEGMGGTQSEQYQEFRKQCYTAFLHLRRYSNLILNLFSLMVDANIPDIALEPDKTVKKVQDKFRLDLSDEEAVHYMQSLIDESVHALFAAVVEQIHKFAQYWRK

[8] = biological target: DNA-dependent protein kinase catalytic subunit (Homo sapiens, UniProt P78527); test: Inhibition of DNA-PK isolated from human HeLa nuclear extract using full length His-tagged p53 as substrate measured after 75 mins in presence of ATP by HTRF assay; format: subcellular, Nucleus
DNA-dependent protein kinase catalytic subunit, sequence (P78527 whole entry): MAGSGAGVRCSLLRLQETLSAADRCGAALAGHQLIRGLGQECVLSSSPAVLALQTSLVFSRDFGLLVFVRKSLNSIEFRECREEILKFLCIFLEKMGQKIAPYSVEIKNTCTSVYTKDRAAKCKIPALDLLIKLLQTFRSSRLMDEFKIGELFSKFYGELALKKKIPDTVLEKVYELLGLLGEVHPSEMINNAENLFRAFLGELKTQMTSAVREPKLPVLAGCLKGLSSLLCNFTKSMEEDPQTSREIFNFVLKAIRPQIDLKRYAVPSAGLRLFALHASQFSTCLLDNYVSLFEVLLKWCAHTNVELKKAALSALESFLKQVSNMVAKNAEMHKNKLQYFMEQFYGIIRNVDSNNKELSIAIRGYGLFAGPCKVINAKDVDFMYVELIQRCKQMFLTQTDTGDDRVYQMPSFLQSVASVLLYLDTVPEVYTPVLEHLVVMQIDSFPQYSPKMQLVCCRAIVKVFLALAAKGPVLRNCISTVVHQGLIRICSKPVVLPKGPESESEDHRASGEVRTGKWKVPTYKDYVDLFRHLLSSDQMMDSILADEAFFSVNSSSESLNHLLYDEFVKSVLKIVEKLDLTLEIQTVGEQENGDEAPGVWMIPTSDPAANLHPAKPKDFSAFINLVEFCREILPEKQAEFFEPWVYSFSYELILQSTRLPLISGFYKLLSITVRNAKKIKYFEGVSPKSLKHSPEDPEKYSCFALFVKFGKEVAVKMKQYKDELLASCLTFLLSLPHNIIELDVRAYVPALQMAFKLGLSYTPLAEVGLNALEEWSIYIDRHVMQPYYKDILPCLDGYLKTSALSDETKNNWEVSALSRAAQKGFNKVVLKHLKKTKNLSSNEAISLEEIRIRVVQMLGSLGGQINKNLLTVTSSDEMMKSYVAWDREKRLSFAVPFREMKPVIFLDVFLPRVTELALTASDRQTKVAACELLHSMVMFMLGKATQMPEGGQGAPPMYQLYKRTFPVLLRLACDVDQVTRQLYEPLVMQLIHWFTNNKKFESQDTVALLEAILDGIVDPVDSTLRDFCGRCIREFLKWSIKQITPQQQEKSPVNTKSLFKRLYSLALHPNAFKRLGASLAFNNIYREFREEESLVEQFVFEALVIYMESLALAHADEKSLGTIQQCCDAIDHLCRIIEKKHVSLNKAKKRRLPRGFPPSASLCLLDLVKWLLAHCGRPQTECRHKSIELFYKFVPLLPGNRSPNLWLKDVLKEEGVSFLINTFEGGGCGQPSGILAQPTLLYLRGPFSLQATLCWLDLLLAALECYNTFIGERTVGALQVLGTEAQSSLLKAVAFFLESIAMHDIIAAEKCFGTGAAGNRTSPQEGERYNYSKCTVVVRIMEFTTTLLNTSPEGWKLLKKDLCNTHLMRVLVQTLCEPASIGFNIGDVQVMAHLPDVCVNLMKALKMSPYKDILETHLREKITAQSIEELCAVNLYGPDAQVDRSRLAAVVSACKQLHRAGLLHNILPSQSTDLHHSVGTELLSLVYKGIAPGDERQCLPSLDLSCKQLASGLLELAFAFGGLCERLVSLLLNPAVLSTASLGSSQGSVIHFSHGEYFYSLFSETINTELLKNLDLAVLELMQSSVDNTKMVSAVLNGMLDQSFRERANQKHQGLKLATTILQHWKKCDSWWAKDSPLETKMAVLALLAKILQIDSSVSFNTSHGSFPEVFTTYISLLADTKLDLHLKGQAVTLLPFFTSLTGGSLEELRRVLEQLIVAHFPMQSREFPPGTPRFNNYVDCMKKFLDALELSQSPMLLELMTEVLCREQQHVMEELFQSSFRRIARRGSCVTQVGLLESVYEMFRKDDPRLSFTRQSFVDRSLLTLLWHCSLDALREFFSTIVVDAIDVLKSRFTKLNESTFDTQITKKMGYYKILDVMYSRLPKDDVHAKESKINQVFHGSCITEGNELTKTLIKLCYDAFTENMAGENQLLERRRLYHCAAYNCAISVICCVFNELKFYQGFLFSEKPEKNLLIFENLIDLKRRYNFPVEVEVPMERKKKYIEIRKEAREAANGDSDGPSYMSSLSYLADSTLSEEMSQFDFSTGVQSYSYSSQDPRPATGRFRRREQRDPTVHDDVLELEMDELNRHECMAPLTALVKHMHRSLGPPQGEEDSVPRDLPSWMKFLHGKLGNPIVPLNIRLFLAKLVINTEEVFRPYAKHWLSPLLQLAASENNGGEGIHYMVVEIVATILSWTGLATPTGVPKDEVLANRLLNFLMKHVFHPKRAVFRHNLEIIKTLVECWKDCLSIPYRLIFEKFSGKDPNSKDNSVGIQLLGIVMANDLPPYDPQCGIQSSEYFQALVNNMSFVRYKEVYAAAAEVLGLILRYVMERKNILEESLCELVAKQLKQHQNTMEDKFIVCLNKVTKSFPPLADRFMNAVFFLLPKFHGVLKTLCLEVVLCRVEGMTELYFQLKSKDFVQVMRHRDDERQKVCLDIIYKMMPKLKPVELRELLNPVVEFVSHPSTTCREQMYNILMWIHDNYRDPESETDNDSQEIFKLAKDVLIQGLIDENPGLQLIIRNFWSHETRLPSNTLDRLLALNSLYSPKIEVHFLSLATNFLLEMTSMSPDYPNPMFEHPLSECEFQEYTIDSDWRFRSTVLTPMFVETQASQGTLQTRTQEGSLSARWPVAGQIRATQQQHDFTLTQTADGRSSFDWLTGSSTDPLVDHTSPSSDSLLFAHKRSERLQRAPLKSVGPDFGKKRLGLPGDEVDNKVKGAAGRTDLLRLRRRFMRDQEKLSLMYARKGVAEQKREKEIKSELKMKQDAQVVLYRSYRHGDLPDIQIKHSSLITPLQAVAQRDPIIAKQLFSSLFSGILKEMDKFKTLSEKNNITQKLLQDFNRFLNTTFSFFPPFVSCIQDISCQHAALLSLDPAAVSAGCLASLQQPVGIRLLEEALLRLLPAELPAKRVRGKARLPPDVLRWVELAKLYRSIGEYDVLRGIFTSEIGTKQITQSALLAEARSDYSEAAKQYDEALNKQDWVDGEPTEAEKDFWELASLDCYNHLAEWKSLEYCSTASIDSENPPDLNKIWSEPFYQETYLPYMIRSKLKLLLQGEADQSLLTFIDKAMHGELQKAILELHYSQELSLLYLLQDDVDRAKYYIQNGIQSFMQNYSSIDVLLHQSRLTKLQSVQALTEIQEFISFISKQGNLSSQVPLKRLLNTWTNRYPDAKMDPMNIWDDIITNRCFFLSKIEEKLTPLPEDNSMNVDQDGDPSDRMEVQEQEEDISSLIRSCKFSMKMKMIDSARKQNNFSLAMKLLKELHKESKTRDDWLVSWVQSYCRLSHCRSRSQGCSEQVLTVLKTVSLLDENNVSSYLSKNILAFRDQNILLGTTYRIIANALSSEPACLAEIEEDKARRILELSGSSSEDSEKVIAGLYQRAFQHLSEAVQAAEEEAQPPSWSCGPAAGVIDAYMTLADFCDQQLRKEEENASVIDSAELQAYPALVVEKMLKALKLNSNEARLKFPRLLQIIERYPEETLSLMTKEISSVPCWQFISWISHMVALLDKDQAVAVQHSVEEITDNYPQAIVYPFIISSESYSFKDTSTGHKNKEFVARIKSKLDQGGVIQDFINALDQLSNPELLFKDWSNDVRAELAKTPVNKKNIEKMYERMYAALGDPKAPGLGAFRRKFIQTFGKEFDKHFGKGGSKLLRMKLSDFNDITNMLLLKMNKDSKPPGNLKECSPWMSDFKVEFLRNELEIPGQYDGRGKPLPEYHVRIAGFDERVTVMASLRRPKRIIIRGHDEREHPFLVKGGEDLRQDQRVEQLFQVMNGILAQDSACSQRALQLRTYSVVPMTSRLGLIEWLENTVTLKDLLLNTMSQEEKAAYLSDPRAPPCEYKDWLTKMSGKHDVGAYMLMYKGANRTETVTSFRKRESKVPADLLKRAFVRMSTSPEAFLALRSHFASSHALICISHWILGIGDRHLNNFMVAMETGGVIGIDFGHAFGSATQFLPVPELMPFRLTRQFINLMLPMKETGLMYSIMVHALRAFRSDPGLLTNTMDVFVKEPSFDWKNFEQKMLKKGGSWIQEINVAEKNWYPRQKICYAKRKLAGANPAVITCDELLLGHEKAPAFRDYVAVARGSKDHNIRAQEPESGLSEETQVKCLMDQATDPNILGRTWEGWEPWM
Method in brief: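 Buffer was 50 mM HEPES pH 7.5, 5 mM MgCl₂, 0.01% Brij35, 1 mM DTT and 1 μg/mL sheared calf thymus DNA; reaction ran 75 min at 20 °C. Stopped with d2-anti-6HIS and cryptate anti-phospho-p53 antibodies in KF/EDTA buffer. Read at 665/620 nm after 7 h.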

[9] = Bioavailability in C57Bl/6 mouse at 10 mg/kg, po or 0.8 mg/kg, iv; format: ADME, organism-based; conditions: in vivo
Method in brief: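 An IV reference dose of 0.8 mg/kg was given. Plasma measured by LC–MS/MS, n = 3 per time point. %F calculated as dose-normalized PO AUCinf divided by dose-normalized IV AUCinf.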

[10] = biological target: T1, Serine-protein kinase ATM; test: Inhibition of full length recombinant FLAG-tagged human ATM assessed as decrease in p53 S15 phosphorylation using full length myc-tagged p53 as substrate incubated for 30 mins in presence of ATP by ELISA
Method in brief: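 Buffer was 25 mM HEPES pH 7.5 with MgCl₂, MnCl₂, Brij-35, glycerol, BSA and DTT (0.1% DMSO); reaction ran 30 min at 20 °C and was stopped with 70 mM EDTA. Product captured on anti-myc-coated plates and detected with anti-p53 pS15, HRP secondary and TMB, absorbance at 450 nm.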

[11] = Brain to plasma permeability coefficient, Kp in C57Bl/6 mouse at 0.8 mg/kg, iv administered as single dose; format: ADME, organism-based; conditions: brain and plasma; method in brief: as §1
[12] = Clearance in C57Bl/6 mouse at 0.8 mg/kg, iv administered as single dose; format: ADME, organism-based; conditions: in vivo; method in brief: as §1
[13] = Unbound brain-to-plasma concentration ratio in C57Bl/6 mouse at 0.8 mg/kg, iv administered as single dose; format: ADME, organism-based; conditions: brain and plasma, read-out: K(p,uu,brain); method in brief: as §1
[14] = Volume of distribution at steady state in C57Bl/6 mouse at 0.8 mg/kg, iv administered as single dose; format: ADME, organism-based; conditions: in vivo, read-out: Vdss; method in brief: as §1
[15] = Apparent permeability across apical to basolateral side in MDCK-MDR1 cells after 1 hr by LC-MS/MS analysis; format: ADME, cell-based, Canis lupus familiaris; conditions: dog
Method in brief: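 MDCKII-MDR1 and wild-type cells seeded at 2 × 10⁵ cells/well on Transwells and cultured 3 days. Test compound at 10 μM in HBSS with 25 mM HEPES, pH 7.4, added apical or basolateral in duplicate. Lucifer yellow used as integrity check; wells above 100 nm/s rejected. Sampled after 1 h at 37 °C and quantified by LC–MS/MS. Papp taken from the apical-to-basal direction.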

[16] = Effective efflux ratio of apparent permeability across basolateral to apical over apical to basolateral side in MDCK-MDR1 cells assessed as efflux ratio after 1 hr by LC-MS/MS analysis; format: ADME, cell-based, Canis lupus familiaris; conditions: dog, mdck-mdr1, 1 h
Method in brief: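 MDCKII MDR1 and wild-type cells seeded at 2 × 10⁵ cells/well in Transwells, cultured 3 days. Test compounds 10 μM in HBSS with 25 mM HEPES pH 7.4, dosed apical or basolateral in duplicate, 1 h at 37 °C. Lucifer yellow monolayer check, wells above 100 nm/s rejected. LC–MS/MS read-out. ER = Papp B>A/A>B. EER = MDR1 ER over wild-type ER.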

[17] = Intrinsic clearance in C57Bl/6 mouse pooled liver microsomes at 1 uM measured up to 40 mins in presence of NADPH by LC-MS/MS analysis; format: ADME, Microsome; conditions: read-out: CLH
Method in brief: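 Reaction started with 1 mM NADPH. Sampled at 0, 5, 10, 20 and 40 min, quenched in acetonitrile with internal standard, and analysed by LC–MS/MS.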

[18] = Half life in C57Bl/6 mouse at 2 mg/kg, iv administered as single dose; format: ADME, organism-based; conditions: in vivo; method in brief: as §1
[19] = Unbound brain-to-plasma concentration ratio in C57Bl/6 mouse at 2 mg/kg, iv administered as single dose; format: ADME, organism-based; conditions: brain and plasma, read-out: K(p,uu,brain); method in brief: as §1
[20] = biological target: T2, Phosphatidylinositol 3-kinase catalytic subunit type 3; test: Binding affinity to VPS34 (unknown origin)
[21] = Volume of distribution at steady state in C57Bl/6 mouse at 2 mg/kg, iv administered as single dose; format: ADME, organism-based; conditions: in vivo, read-out: Vdss; method in brief: as §1
[22] = Clearance in C57Bl/6 mouse at 2 mg/kg, iv administered as single dose; format: ADME, organism-based; conditions: in vivo; method in brief: as §1
[23] = Brain to plasma permeability coefficient, Kp in C57Bl/6 mouse at 2 mg/kg, iv administered as single dose; format: ADME, organism-based; conditions: brain and plasma; method in brief: as §1
[24] = Bioavailability in C57Bl/6 mouse at 10 mg/kg, po or 2 mg/kg, iv; conditions: in vivo
[25] = Aqueous solubility of the compound in pH 7.4; format: physicochemical; conditions: buffer

Row | Ratio Ki (Homo sapiens [1]) | Ratio Ki (Homo sapiens [3]) | solubility kinetic at 2 h [4] [µg/mL] | IC50 [5] [nM] | IC50 [6] [nM] | Ki [7] [nM] | Ki [8] [nM] | Ki [10] [nM] | Papp A→B at 1 h [15] [×10⁻⁶ cm/s] | Ratio [16] | CLint scaled at 1 µM [17] [mL/min/kg] | Compound | also measured
1 |  | 43 | > 71 |  | 1300 | 110 |  | 3 | 51.8 | 7.2 | < 65 | O=c1cc(N2CCOCC2)cc(N2CC[C@@H](F)[C@@H]2Cc2ccccc2)[nH]1 | 
2 | 180 | 50 | > 58 | > 30000 | 230 | 50 | 180 | 1 | 55.6 | 4.3 | 69 | O=c1cc(N2CCOCC2)cc(N2CCCCC[C@@H]2Cc2ccccc2)[nH]1 | half-life [18]: 1.6 h; Kp uu [19]: 0.18; Kd [20]: 11000 nM; Vd [21]: 3.4 L/kg; clearance [22]: 35 mL/min/kg; Kp [23]: 0.41; bioavailability [24]: 68%
3 |  |  | 11 (≈ 27 µM) |  |  |  |  |  |  |  |  | COc1ccc2c(c1)Cc1cccc(-c3cc(=O)cc(N4CCOCC4)o3)c1S2 | solubility [25]: 1 µg/mL (≈ 2.45 µM)

Further lines, the compound ahead of its results:

Row | Compound | Ratio Ki (Homo sapiens [1]) | Ratio Ki (Homo sapiens [3]) | solubility kinetic at 2 h [4] [µg/mL] | IC50 [5] [nM] | IC50 [6] [nM] | Ki [7] [nM] | Ki [8] [nM] | Ki [10] [nM] | Papp A→B at 1 h [15] [×10⁻⁶ cm/s] | Ratio [16] | CLint scaled at 1 µM [17] [mL/min/kg] | also measured
4 | C[C@@H]1CCN(c2nc(N3CCOCC3)cc(=O)[nH]2)[C@H]1Cc1ccccc1 | 275 | 15 | 33 (≈ 93.1 µM) | 5500 | 90 | 6 | 110 | 0.4 |  |  |  | half-life [2]: 0.75 h; bioavailability [9]: 78%; Kp [11]: 1; clearance [12]: 115 mL/min/kg; Kp uu [13]: 0.47; Vd [14]: 11 L/kg
5 | C[C@@H]1CN(c2cc(N3C[C@@H]4C[C@@H]4[C@@H]3Cc3ccccc3)[nH]c(=O)c2)CCO1 |  |  | 23 (≈ 62.9 µM) | 13000 |  | 750 | 7 |  |  |  |  | 
6 | Oc1cc(N2CCOCC2)nc(N2CCC[C@@H]2Cc2ccccc2)n1 |  | 16 | 34 (≈ 99.9 µM) |  | 500 | 16 |  | 1 | 77.5 | 4.5 | 261 | 
